System: U2OS
Assay: Multiplex assay against U2OS
Assay type: toxicity, cell-based
Settings: human
Summary of the method: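 Imaging took place on a CQ1 microscope at 37°C and 5% CO2 once compound had been added to live cells stained at seeding with Hoechst33342, BioTracker Green Microtubule Cytoskeleton Dye, MitoTracker Red and Annexin V Alexa Fluor 680. CellPathfinder machine-learning gating classed cells as Hoechst high-intensity objects or normal cells, classed normal cells as having healthy, pyknosed or fragmented nuclei, and classed pyknosed cells as mitotic or apoptotic. Tubulin, mitochondrial-mass and membrane-permeability phenotypes are per cents of the healthy-nucleus cells.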

[1] = 12 h, 1 µM, compound concentration 1 uM, replicate 1
[2] = 12 h, 1 µM, compound concentration 1 uM, replicate 2
[3] = 12 h, 10 µM, compound concentration 10 uM, replicate 1
[4] = 12 h, 10 µM, compound concentration 10 uM, replicate 2
[5] = 24 h, 1 µM, compound concentration 1 uM, replicate 1
[6] = 24 h, 1 µM, compound concentration 1 uM, replicate 2
[7] = 24 h, 10 µM, compound concentration 10 uM, replicate 1
[8] = 24 h, 10 µM, compound concentration 10 uM, replicate 2
[9] = 48 h, 1 µM, compound concentration 1 uM, replicate 1
[10] = 48 h, 1 µM, compound concentration 1 uM, replicate 2
[11] = 48 h, 10 µM, compound concentration 10 uM, replicate 1
[12] = 48 h, 10 µM, compound concentration 10 uM, replicate 2

## COc1ccc2c(c1OCc1ccccc1)C[C@@H](C(=O)O)N(C(=O)C(c1ccccc1)c1ccccc1)C2 [OLODANRIGAN]
[1]
  Population Apoptotic (%): 82%
  Population Fragmented Nuclei (%): 31%
  Population Healthy Nuclei (%): 59%
  Population Hoechst High Intensity Objects (%): 2%
  Population Membrane Permeable-Phenotype (%): 4%
  Population Mitochondria Different-Phenotype (%): 0%
  Population Mitotic Cells (%): 17%
  Population Normal (%): 97%
  Population Pyknosed Nuclei (%): 8%
  Population Tubulin-Different-Phenotype (%): 1%
  Total Cell Count: 286
[2]
  Population Apoptotic (%): 66%
  Population Fragmented Nuclei (%): 18%
  Population Healthy Nuclei (%): 75%
  Population Hoechst High Intensity Objects (%): 3%
  Population Membrane Permeable-Phenotype (%): 6%
  Population Mitochondria Different-Phenotype (%): 4%
  Population Mitotic Cells (%): 33%
  Population Normal (%): 96%
  Population Pyknosed Nuclei (%): 5%
  Population Tubulin-Different-Phenotype (%): 2%
  Total Cell Count: 112
[3]
  Population Apoptotic (%): 78%
  Population Fragmented Nuclei (%): 30%
  Population Healthy Nuclei (%): 64%
  Population Hoechst High Intensity Objects (%): 1%
  Population Membrane Permeable-Phenotype (%): 6%
  Population Mitochondria Different-Phenotype (%): 1%
  Population Mitotic Cells (%): 21%
  Population Normal (%): 98%
  Population Pyknosed Nuclei (%): 5%
  Population Tubulin-Different-Phenotype (%): 2%
  Total Cell Count: 273
[4]
  Population Apoptotic (%): 81%
  Population Fragmented Nuclei (%): 26%
  Population Healthy Nuclei (%): 63%
  Population Hoechst High Intensity Objects (%): 0%
  Population Membrane Permeable-Phenotype (%): 2%
  Population Mitotic Cells (%): 18%
  Population Normal (%): 99%
  Population Pyknosed Nuclei (%): 10%
  Total Cell Count: 110
[5]
  Population Apoptotic (%): 87%
  Population Fragmented Nuclei (%): 25%
  Population Healthy Nuclei (%): 64%
  Population Hoechst High Intensity Objects (%): 0%
  Population Membrane Permeable-Phenotype (%): 2%
  Population Mitochondria Different-Phenotype (%): 0%
  Population Mitotic Cells (%): 12%
  Population Normal (%): 99%
  Population Pyknosed Nuclei (%): 10%
  Population Tubulin-Different-Phenotype (%): 2%
  Total Cell Count: 311
[6]
  Population Apoptotic (%): 55%
  Population Fragmented Nuclei (%): 18%
  Population Healthy Nuclei (%): 74%
  Population Hoechst High Intensity Objects (%): 2%
  Population Membrane Permeable-Phenotype (%): 9%
  Population Mitochondria Different-Phenotype (%): 6%
  Population Mitotic Cells (%): 44%
  Population Normal (%): 97%
  Population Pyknosed Nuclei (%): 6%
  Population Tubulin-Different-Phenotype (%): 5%
  Total Cell Count: 143
[7]
  Population Apoptotic (%): 83%
  Population Fragmented Nuclei (%): 27%
  Population Healthy Nuclei (%): 66%
  Population Hoechst High Intensity Objects (%): 1%
  Population Membrane Permeable-Phenotype (%): 4%
  Population Mitochondria Different-Phenotype (%): 0%
  Population Mitotic Cells (%): 16%
  Population Normal (%): 98%
  Population Pyknosed Nuclei (%): 5%
  Population Tubulin-Different-Phenotype (%): 1%
  Total Cell Count: 318
[8]
  Population Apoptotic (%): 50%
  Population Fragmented Nuclei (%): 22%
  Population Healthy Nuclei (%): 72%
  Population Hoechst High Intensity Objects (%): 0%
  Population Mitochondria Different-Phenotype (%): 1%
  Population Mitotic Cells (%): 50%
  Population Normal (%): 100%
  Population Pyknosed Nuclei (%): 4%
  Population Tubulin-Different-Phenotype (%): 2%
  Total Cell Count: 123
[9]
  Population Apoptotic (%): 91%
  Population Fragmented Nuclei (%): 22%
  Population Healthy Nuclei (%): 70%
  Population Hoechst High Intensity Objects (%): 3%
  Population Membrane Permeable-Phenotype (%): 4%
  Population Mitochondria Different-Phenotype (%): 1%
  Population Mitotic Cells (%): 8%
  Population Normal (%): 96%
  Population Pyknosed Nuclei (%): 7%
  Population Tubulin-Different-Phenotype (%): 2%
  Total Cell Count: 483
[10]
  Population Apoptotic (%): 78%
  Population Fragmented Nuclei (%): 14%
  Population Healthy Nuclei (%): 77%
  Population Hoechst High Intensity Objects (%): 4%
  Population Membrane Permeable-Phenotype (%): 3%
  Population Mitochondria Different-Phenotype (%): 3%
  Population Mitotic Cells (%): 21%
  Population Normal (%): 95%
  Total Cell Count: 184
[11]
  Population Apoptotic (%): 88%
  Population Fragmented Nuclei (%): 20%
  Population Healthy Nuclei (%): 71%
  Population Hoechst High Intensity Objects (%): 1%
  Population Membrane Permeable-Phenotype (%): 5%
  Population Mitochondria Different-Phenotype (%): 1%
  Population Mitotic Cells (%): 11%
  Population Normal (%): 98%
  Population Pyknosed Nuclei (%): 8%
  Population Tubulin-Different-Phenotype (%): 3%
  Total Cell Count: 451
[12]
  Population Apoptotic (%): 85%
  Population Fragmented Nuclei (%): 18%
  Population Healthy Nuclei (%): 77%
  Population Membrane Permeable-Phenotype (%): 7%
  Population Mitochondria Different-Phenotype (%): 6%
  Population Mitotic Cells (%): 14%
  Population Pyknosed Nuclei (%): 4%
  Population Tubulin-Different-Phenotype (%): 5%
  Total Cell Count: 163

## Cc1cc(NC(=O)NCCN2CCC(O)(Cc3ccccc3)CC2)c2ccccc2n1 [PALOSURAN]
[1]
  Population Apoptotic (%): 80%
  Population Fragmented Nuclei (%): 27%
  Population Healthy Nuclei (%): 65%
  Population Hoechst High Intensity Objects (%): 1%
  Population Membrane Permeable-Phenotype (%): 4%
  Population Mitochondria Different-Phenotype (%): 2%
  Population Mitotic Cells (%): 20%
  Population Normal (%): 98%
  Population Pyknosed Nuclei (%): 6%
  Population Tubulin-Different-Phenotype (%): 1%
  Total Cell Count: 220
[2]
  Population Apoptotic (%): 71%
  Population Fragmented Nuclei (%): 19%
  Population Healthy Nuclei (%): 71%
  Population Hoechst High Intensity Objects (%): 0%
  Population Membrane Permeable-Phenotype (%): 2%
  Population Mitochondria Different-Phenotype (%): 0%
  Population Mitotic Cells (%): 28%
  Population Normal (%): 100%
  Population Pyknosed Nuclei (%): 9%
  Total Cell Count: 145
[3]
  Population Apoptotic (%): 72%
  Population Fragmented Nuclei (%): 30%
  Population Healthy Nuclei (%): 59%
  Population Hoechst High Intensity Objects (%): 3%
  Population Membrane Permeable-Phenotype (%): 6%
  Population Mitochondria Different-Phenotype (%): 1%
  Population Mitotic Cells (%): 28%
  Population Normal (%): 96%
  Population Pyknosed Nuclei (%): 9%
  Population Tubulin-Different-Phenotype (%): 1%
  Total Cell Count: 266
[4]
  Population Apoptotic (%): 66%
  Population Fragmented Nuclei (%): 17%
  Population Healthy Nuclei (%): 70%
  Population Membrane Permeable-Phenotype (%): 12%
  Population Mitochondria Different-Phenotype (%): 2%
  Population Mitotic Cells (%): 33%
  Population Pyknosed Nuclei (%): 11%
  Population Tubulin-Different-Phenotype (%): 8%
  Total Cell Count: 107
[5]
  Population Apoptotic (%): 94%
  Population Fragmented Nuclei (%): 26%
  Population Healthy Nuclei (%): 66%
  Population Hoechst High Intensity Objects (%): 1%
  Population Membrane Permeable-Phenotype (%): 3%
  Population Mitochondria Different-Phenotype (%): 3%
  Population Mitotic Cells (%): 5%
  Population Normal (%): 98%
  Population Pyknosed Nuclei (%): 6%
  Population Tubulin-Different-Phenotype (%): 2%
  Total Cell Count: 276
[6]
  Population Apoptotic (%): 66%
  Population Fragmented Nuclei (%): 17%
  Population Healthy Nuclei (%): 74%
  Population Membrane Permeable-Phenotype (%): 7%
  Population Mitochondria Different-Phenotype (%): 7%
  Population Mitotic Cells (%): 33%
  Population Pyknosed Nuclei (%): 8%
  Population Tubulin-Different-Phenotype (%): 3%
  Total Cell Count: 173
[7]
  Population Apoptotic (%): 92%
  Population Fragmented Nuclei (%): 26%
  Population Healthy Nuclei (%): 65%
  Population Hoechst High Intensity Objects (%): 3%
  Population Membrane Permeable-Phenotype (%): 4%
  Population Mitochondria Different-Phenotype (%): 0%
  Population Mitotic Cells (%): 8%
  Population Normal (%): 96%
  Population Pyknosed Nuclei (%): 8%
  Population Tubulin-Different-Phenotype (%): 2%
  Total Cell Count: 297
[8]
  Population Apoptotic (%): 75%
  Population Fragmented Nuclei (%): 19%
  Population Healthy Nuclei (%): 74%
  Population Membrane Permeable-Phenotype (%): 11%
  Population Mitochondria Different-Phenotype (%): 1%
  Population Mitotic Cells (%): 25%
  Population Pyknosed Nuclei (%): 6%
  Population Tubulin-Different-Phenotype (%): 5%
  Total Cell Count: 129
[9]
  Population Apoptotic (%): 96%
  Population Fragmented Nuclei (%): 25%
  Population Healthy Nuclei (%): 68%
  Population Hoechst High Intensity Objects (%): 1%
  Population Membrane Permeable-Phenotype (%): 5%
  Population Mitochondria Different-Phenotype (%): 3%
  Population Mitotic Cells (%): 3%
  Population Normal (%): 98%
  Population Pyknosed Nuclei (%): 6%
  Population Tubulin-Different-Phenotype (%): 3%
  Total Cell Count: 411
[10]
  Population Apoptotic (%): 84%
  Population Fragmented Nuclei (%): 15%
  Population Healthy Nuclei (%): 73%
  Population Hoechst High Intensity Objects (%): 3%
  Population Membrane Permeable-Phenotype (%): 7%
  Population Mitochondria Different-Phenotype (%): 5%
  Population Mitotic Cells (%): 16%
  Population Normal (%): 97%
  Population Pyknosed Nuclei (%): 11%
  Population Tubulin-Different-Phenotype (%): 4%
  Total Cell Count: 233
[11]
  Population Apoptotic (%): 97%
  Population Fragmented Nuclei (%): 20%
  Population Healthy Nuclei (%): 70%
  Population Hoechst High Intensity Objects (%): 1%
  Population Membrane Permeable-Phenotype (%): 5%
  Population Mitochondria Different-Phenotype (%): 2%
  Population Mitotic Cells (%): 2%
  Population Normal (%): 98%
  Population Pyknosed Nuclei (%): 9%
  Population Tubulin-Different-Phenotype (%): 2%
  Total Cell Count: 421
[12]
  Population Apoptotic (%): 89%
  Population Fragmented Nuclei (%): 16%
  Population Healthy Nuclei (%): 72%
  Population Membrane Permeable-Phenotype (%): 7%
  Population Mitochondria Different-Phenotype (%): 4%
  Population Mitotic Cells (%): 10%
  Population Pyknosed Nuclei (%): 10%
  Population Tubulin-Different-Phenotype (%): 1%
  Total Cell Count: 180
